ChEMBL document CHEMBL1154745, “Synthesis and biological evaluation of N-aryl-1,4-dihydropyridines as novel antidyslipidemic and antioxidant agents” (2010)

Key:
[1] = Antioxidant activity assessed as hydroxyl radical scavenging activity at 200 ug/ml; format: functional
[2] = Antioxidant activity assessed as hydroxyl radical scavenging activity at 100 ug/ml; format: functional
[3] = Antioxidant activity assessed as inhibition of microsomal lipid peroxidation at 200 ug/mL; format: functional; parameters: scale not given: the % may be the effect or the level left
Procedure, shortened: (§1)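 Inhibition of lipid peroxidation in microsomal fractions, sonicated in phosphate buffer, was read out as nmol MDA formed/h/mg protein.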

[4] = Antioxidant activity assessed as superoxide radical scavenging activity at 100 ug/ml; format: functional
Procedure, shortened: (§2)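 Superoxide was generated enzymatically by xanthine with xanthine oxidase (0.04 U) and nitroblue tetrazolium in 100 mM phosphate buffer, pH 8.2, with or without test agent. Mixtures were incubated at 37 °C for 30 min and stopped with glacial acetic acid. Formazan formation was measured spectrophotometrically.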

[5] = tested on: Rattus norvegicus; assay: Antidyslipidemic activity against triton-induced hyperlipidemia in Charles Foster rat assessed as reduction in plasma phospholipid level at 100 mg/kg, po after 18 hrs relative to control; format: functional; parameters: scale not given: the % may be the effect or the level left
Procedure, shortened: (§3)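 Adult male Charles Foster rats (200–225 g) were given Triton WR-1339 400 mg/kg i.p. Test agent was suspended in 0.2% w/v gum acacia in water and dosed orally at the same time. There were five rats per group, and controls received vehicle. At 18 h, retro-orbital blood was taken into EDTA and centrifuged at 2500g, 4 °C, 10 min. Plasma was diluted 1:3 in saline, and lipids were measured by standard enzymatic kits.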

[6] = Antioxidant activity assessed as superoxide radical scavenging activity at 200 ug/ml; format: functional; procedure, shortened: as §2
[7] = tested on: Rattus norvegicus; assay: Antidyslipidemic activity against triton-induced hyperlipidemia in Charles Foster rat assessed as reduction in plasma triglyceride level at 100 mg/kg, po after 18 hrs relative to control; format: functional; parameters: scale not given: the % may be the effect or the level left; procedure, shortened: as §3
[8] = tested on: Rattus norvegicus; assay: Antidyslipidemic activity against triton-induced inhibition of post heparin lipolytic activity in Charles Foster rat at 100 mg/kg, po after 18 hrs; format: functional; parameters: scale not given: the % may be the effect or the level left
Procedure, shortened: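 Triton WR-1339 hyperlipidemia model in male Charles Foster rats (200–225 g): 400 mg/kg i.p. triton plus oral test agent in gum acacia suspension, with five rats per group. After 18 h, post-heparin lipolytic activity was determined by the Wing and Robinson method on plasma, using spectrophotometry and an auto-analyzer.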

[9] = tested on: Rattus norvegicus; assay: Antidyslipidemic activity against triton-induced hyperlipidemia in Charles Foster rat assessed as reduction in total cholesterol level at 100 mg/kg, po after 18 hrs relative to control
[10] = Antioxidant activity assessed as inhibition of microsomal lipid peroxidation at 100 ug/mL; format: functional; parameters: scale not given: the % may be the effect or the level left; procedure, shortened: as §1

| SMILES | Activity [1] [%] | Activity [2] [%] | Activity [3] [%] | Activity [4] [%] | Activity [5] [%] | Activity [6] [%] | Activity [7] [%] | Activity [8] [%] | total cholesterol lowering [9] [%] | Activity [10] [%] |
| --- | --- | --- | --- | --- | --- | --- | --- | --- | --- | --- |
| OC[C@@H](O)[C@@H](O)[C@H](O)[C@H](O)CO | -44.5 | -31.2 | – | – | – | – | – | – | – | – |
| CCOC(=O)C1=C(C)N(c2ccc(Cl)cc2)C=CC1c1ccccc1 (centres undefined) | -31.1 | -20.8 | -34.4 | -19.1 | 16.5 | -37.4 | 9.8 | 8.3 | 16 | – |
| CC1=C(C(=O)OC(C)(C)C)C(c2ccccc2)C=CN1c1ccc(Cl)cc1 (centres undefined) | -34.6 | -19.2 | -26.6 | -24.5 | 13.5 | -48 | 11.5 | 8.9 | 15.5 | -18.5 |
| COC(=O)C1=C(C)N(c2ccccc2)C=CC1c1ccccc1 (centres undefined) | -23 | -26.9 | -37.3 | -25.9 | 21.3 | -43 | 18.7 | 10.9 | 24.8 | -21.5 |
| CCOC(=O)C1=C(C)N(c2ccccc2)C=CC1c1ccccc1 (centres undefined) | -29.3 | -13.8 | -37.1 | -21.5 | 28.5 | -34 | 25.3 | 16.3 | 21.9 | -19.9 |
| Oc1ncnc2[nH]ncc12 | – | – | – | -66.4 | – | -77.5 | – | – | – | – |
| CCOC(=O)C1=C(C)N(c2ccc(F)cc2)C=CC1c1ccccc1 (centres undefined) | -25.5 | -10.9 | -35.8 | -25.7 | 15.3 | -42.5 | 13.6 | 8.1 | 17 | -28.5 |
| COC(=O)C1=C(C)N(c2ccc(OC)cc2)C=C(C)C1c1ccccc1 (centres undefined) | -22.6 | -13.9 | -28.9 | -19.8 | 15.3 | -34.7 | 20.7 | 14.7 | 15 | -14.7 |
| CCOC(=O)C1=C(C)N(c2ccccc2)C=CC1c1ccccc1[N+](=O)[O-] (centres undefined) | -26.9 | -11.5 | -25.1 | -20.6 | 5.7 | -33.6 | 10.5 | 12.3 | 14 | -19.2 |
| Cc1c(C)c2c(c(C)c1O)CC[C@@](C)(CCC[C@H](C)CCC[C@H](C)CCCC(C)C)O2 | – | – | -52.1 | – | – | – | – | – | – | -43.9 |
| CC1=C(C(=O)OC(C)(C)C)C(c2ccccc2)C=CN1c1ccccc1 (centres undefined) | -37.1 | -23.1 | -42.1 | -30.7 | 12.8 | -52.9 | 11 | 8.4 | 11.5 | -35.7 |
| CCOC(=O)C1=C(C)N(c2ccc(C)cc2)C=CC1c1ccccc1 (centres undefined) | -32.7 | -20.7 | -38.4 | -22.9 | 23.7 | -35.8 | 21.2 | 24.9 | 18.7 | -23.5 |
| Cc1ccc(C)c(OCCCC(C)(C)C(=O)O)c1 [GEMFIBROZIL] | – | – | – | – | 39.1 | – | 36.1 | 34.2 | 37.1 | – |
| CCOC(=O)C1=C(C)N(c2ccc(Br)cc2)C=CC1c1ccccc1 (centres undefined) | -35.7 | -14.8 | -32.1 | -18.7 | 12.5 | -28.4 | 12.1 | 12 | 18.3 | -20.7 |
| COC(=O)C1=C(C)N(c2cccc(Cl)c2)C=C(C)C1c1ccccc1 (centres undefined) | -23 | -12 | -22.8 | -21.3 | 13.4 | -35.3 | 8.9 | 13.9 | 12.2 | -16.2 |
| COC(=O)C1=C(C)N(c2ccccc2)C=CC1c1ccc(OC)cc1 (centres undefined) | -27.7 | -18.3 | -30.3 | -29.8 | 18.7 | -44.8 | 18.7 | 9.8 | 18.1 | -17.6 |
| COC(=O)C1=C(C)N(c2ccccc2)C=C(C)C1c1ccccc1 (centres undefined) | -33.1 | -14.1 | -37.4 | -21.1 | 11 | -48 | 8.1 | 8.4 | 11 | -22.7 |
| COC(=O)C1=C(C)N(c2cccc(C)c2C)C=C(C)C1c1ccccc1 (centres undefined) | -29.3 | -19.7 | -33.1 | -23.6 | 23.9 | -32.2 | 25.7 | 23.7 | 24.1 | -22.7 |
